Test results as given in BindingDB's records for doi:10.1016/j.ejmech.2016.07.006 (Csir-Indian Institute of Integrative Medicine, 2016).

Key:
[1] = molecular target: Phosphatidylinositol 4,5-bisphosphate 3-kinase catalytic subunit beta isoform (Homo sapiens, UniProt P42338); assay: Inhibition of PI3Kbeta (unknown origin) using diC8 PIP2 as substrate after 60 mins by ADP-glo assay
[2] = molecular target: T1, Phosphatidylinositol 4,5-bisphosphate 3-kinase catalytic subunit delta isoform (Homo sapiens, UniProt O00329); assay: Inhibition of PI3Kdelta (unknown origin) using diC8 PIP2 as substrate after 120 mins by ADP-glo assay
T1 sequence (O00329 whole entry): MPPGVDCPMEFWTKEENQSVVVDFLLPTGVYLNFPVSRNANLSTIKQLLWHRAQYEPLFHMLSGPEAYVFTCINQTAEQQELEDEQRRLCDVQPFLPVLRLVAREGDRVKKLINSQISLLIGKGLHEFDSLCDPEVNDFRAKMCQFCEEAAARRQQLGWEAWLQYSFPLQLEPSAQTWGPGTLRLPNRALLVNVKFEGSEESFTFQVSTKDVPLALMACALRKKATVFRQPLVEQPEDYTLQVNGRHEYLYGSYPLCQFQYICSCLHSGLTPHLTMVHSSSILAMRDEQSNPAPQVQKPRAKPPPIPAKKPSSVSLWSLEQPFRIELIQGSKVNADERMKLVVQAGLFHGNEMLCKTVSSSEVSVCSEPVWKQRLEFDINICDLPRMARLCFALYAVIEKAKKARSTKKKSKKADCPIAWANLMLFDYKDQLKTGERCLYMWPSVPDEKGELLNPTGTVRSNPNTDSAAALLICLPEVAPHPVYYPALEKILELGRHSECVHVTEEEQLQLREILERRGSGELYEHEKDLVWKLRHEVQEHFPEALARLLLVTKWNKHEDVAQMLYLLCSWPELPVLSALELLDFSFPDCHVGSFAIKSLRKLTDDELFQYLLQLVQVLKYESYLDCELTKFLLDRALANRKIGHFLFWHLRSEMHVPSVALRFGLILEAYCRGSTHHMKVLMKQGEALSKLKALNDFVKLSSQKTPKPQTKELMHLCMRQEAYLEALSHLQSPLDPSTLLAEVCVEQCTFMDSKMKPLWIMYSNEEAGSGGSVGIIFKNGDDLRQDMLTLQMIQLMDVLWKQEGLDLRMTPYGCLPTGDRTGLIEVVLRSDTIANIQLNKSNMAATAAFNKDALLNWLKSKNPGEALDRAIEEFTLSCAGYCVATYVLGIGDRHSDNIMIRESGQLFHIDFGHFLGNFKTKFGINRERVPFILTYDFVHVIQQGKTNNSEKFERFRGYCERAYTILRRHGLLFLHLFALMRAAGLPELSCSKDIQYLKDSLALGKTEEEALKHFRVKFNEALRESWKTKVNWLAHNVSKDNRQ
Procedure, shortened: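 Delta isoform reacted 120 min in glycine-NaOH pH 8.5 buffer (50 mM KCl, 2.5 mM MgCl2, 1 mM DTT, 0.05% CHAPS) with 0.01 mM ATP and 0.05 mM diC8 PIP2; ADP formed detected by ADP-Glo (40 min) plus detection buffer (40 min) luminescence. Dundee profiling centre.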

[3] = molecular target: Phosphatidylinositol 4,5-bisphosphate 3-kinase catalytic subunit alpha isoform (Homo sapiens, UniProt P42336); assay: Inhibition of PI3Kalpha (unknown origin) using diC8 PIP2 as substrate after 80 mins by ADP-glo assay
Sequence of Phosphatidylinositol 4,5-bisphosphate 3-kinase catalytic subunit alpha isoform (P42336 whole entry, canonical isoform): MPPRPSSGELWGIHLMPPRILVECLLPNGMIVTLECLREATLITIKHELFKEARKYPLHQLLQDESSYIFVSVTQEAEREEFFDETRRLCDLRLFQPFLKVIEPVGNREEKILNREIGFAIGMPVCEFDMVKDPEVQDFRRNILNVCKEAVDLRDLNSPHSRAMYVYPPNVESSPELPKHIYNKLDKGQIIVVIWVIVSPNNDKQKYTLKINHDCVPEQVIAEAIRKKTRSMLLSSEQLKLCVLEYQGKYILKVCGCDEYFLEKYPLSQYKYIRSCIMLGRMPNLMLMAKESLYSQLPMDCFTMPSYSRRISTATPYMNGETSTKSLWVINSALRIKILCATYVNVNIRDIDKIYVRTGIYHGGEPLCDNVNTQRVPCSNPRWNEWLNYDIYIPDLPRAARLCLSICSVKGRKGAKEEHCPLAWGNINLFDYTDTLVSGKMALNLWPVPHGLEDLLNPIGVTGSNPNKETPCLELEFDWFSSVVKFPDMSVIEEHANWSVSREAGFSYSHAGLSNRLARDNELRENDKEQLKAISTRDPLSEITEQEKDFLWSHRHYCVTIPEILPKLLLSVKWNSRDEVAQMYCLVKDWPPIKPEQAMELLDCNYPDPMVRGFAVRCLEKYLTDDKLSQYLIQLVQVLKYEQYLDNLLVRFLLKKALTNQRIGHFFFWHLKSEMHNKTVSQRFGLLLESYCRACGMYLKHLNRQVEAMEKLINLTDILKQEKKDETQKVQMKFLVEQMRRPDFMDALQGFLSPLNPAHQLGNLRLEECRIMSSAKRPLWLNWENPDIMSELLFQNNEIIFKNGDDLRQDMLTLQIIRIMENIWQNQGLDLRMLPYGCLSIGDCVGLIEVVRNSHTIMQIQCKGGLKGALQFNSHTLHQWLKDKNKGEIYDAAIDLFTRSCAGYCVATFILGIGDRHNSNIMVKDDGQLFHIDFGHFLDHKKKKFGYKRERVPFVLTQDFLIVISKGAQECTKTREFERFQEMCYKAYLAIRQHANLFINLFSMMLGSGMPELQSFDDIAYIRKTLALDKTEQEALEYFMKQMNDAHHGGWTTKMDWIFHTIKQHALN

Sequence of Phosphatidylinositol 4,5-bisphosphate 3-kinase catalytic subunit beta isoform (P42338 whole entry, canonical isoform): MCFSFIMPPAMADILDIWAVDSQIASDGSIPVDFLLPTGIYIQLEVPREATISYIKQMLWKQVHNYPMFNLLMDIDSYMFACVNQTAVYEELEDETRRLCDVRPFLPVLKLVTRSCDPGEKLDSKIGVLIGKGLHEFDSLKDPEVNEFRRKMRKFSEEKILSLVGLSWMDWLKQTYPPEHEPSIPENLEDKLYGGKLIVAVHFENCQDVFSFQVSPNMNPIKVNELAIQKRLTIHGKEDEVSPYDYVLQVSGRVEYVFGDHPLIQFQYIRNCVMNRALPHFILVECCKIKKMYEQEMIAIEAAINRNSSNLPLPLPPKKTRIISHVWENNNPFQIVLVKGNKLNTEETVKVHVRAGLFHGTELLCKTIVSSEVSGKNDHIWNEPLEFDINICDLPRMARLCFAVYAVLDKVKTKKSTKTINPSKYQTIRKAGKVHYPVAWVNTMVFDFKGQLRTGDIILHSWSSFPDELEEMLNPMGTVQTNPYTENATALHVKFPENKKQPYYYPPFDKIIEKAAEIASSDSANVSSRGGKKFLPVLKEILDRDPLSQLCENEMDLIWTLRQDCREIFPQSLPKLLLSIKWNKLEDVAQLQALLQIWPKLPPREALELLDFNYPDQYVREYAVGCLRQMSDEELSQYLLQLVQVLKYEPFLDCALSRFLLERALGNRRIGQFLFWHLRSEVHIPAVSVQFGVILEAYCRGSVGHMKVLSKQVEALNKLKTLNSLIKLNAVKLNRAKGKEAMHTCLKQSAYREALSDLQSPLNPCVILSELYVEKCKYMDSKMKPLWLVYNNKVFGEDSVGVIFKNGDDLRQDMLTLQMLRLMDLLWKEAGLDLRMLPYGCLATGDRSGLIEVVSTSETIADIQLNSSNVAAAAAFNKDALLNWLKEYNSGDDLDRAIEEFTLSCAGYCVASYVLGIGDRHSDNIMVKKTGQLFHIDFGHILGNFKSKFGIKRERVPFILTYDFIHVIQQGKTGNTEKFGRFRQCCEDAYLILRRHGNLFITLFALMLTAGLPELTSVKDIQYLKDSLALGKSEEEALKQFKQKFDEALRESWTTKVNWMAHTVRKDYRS

IC50 [1] | IC50 [2] | IC50 [3] | SMILES
> 10 µM | > 10 µM | – | N#CCc1ccc(Nc2ncnc3ccc(-c4ccc5c(c4)OCO5)cc23)cc1
> 20 µM | – | – | N#CCc1ccc(Nc2ncnc3ccc(-c4cncc5ccccc45)cc23)cc1
> 10 µM | > 10 µM | – | N#CCc1ccc(Nc2ncnc3ccc(-c4ccc5c(c4)OCCO5)cc23)cc1
> 10 µM | > 10 µM | – | N#CCc1ccc(Nc2ncnc3ccc(-c4cccc([N+](=O)[O-])c4)cc23)cc1
> 10 µM | > 10 µM | – | N#CCc1ccc(Nc2ncnc3ccc(-c4ccncc4)cc23)cc1
> 10 µM | > 10 µM | – | CC(=O)c1ccc(-c2ccc3ncnc(Nc4ccc(CC#N)cc4)c3c2)cc1
> 10 µM | > 10 µM | > 10 µM | C=Cc1ccc(-c2ccc3ncnc(Nc4ccc(CC#N)cc4)c3c2)cc1
> 10 µM | > 10 µM | – | N#CCc1ccc(Nc2ncnc3ccc(-c4ccc5[nH]ccc5c4)cc23)cc1
